Measurements: publication PMC3510669 (Journal of immunology (Baltimore, Md. : 1950), 2010)

Test system: naïve CD4^+ T cells
Test: pMHCII tetramer-based cell enrichment of spleen and lymph node cells
Parameters: species or system mouse
Settings: B6 mice; for fold smaller than the 2W:I-A^b-specific naïve population: spleen and lymph nodes (3K: spleen and lymph nodes or thymus), Fig. 3B, C, 4D; for size of naïve CD4+ T cell population specific for peptide:I-A^b: spleen and lymph nodes, mean, Fig. 4D, 6D
Method in brief: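 Spleen and lymph node cells from individual naïve B6 mice were enriched with peptide:I-A^b tetramers. Tetramer-binding CD4⁺ T cells were counted as total cells per mouse, and group means were taken across individual mice.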

Sequence	fold smaller than the 2W:I-A^b-specific naïve population	size of naïve CD4+ T cell population specific for peptide:I-A^b
EARGALANWAVDSA [1R]	3 fold	108 ± 36 cells
EAGGALANWAVDSA [1G]	3 fold	127 ± 39 cells
EAGGALANGAVDSA [2G]	6 fold	62 ± 13 cells
